Only some compounds are listed: those with a hit (about 3.9% of all), similar ones and a draw of the others.
tim10-1 inh: growth inhibitors of tim10-1 mutant yeast, primary screen, luminescence, uHTS | S. cerevisiae tim10-1 ts strain growth, BacTiter-Glo, 24 h | inhibition, % at 20 µM | 2.2% of 330,000 active | AID 463190, 2010;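 active = inhibition of at least 40%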;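 also: mutant grown at 25 °C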
XBP1 UPR activ: activators of adaptive XBP1 UPR arm, primary screen, cell-based, CHO-XBP1 luciferase reporter, luminescence, uHTS; IRE1-XBP1 UPR activation; percent of tunicamycin response, DMSO as zero; activation, % at 20 µM; 0.33% of 330,000 active;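 active = versus positive control, 20 µM dose yields 30% or more activation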
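Assay system: CHO-XBP1 luciferase reporter cells; Schedule: 6 h treatment, 37 °C; Detection: glow luminescence from Steady-Glo reagent; Benchmarks: high control tunicamycin 10 µg/mL final, low control DMSO vehicle only.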
tim23-1 inh: growth inhibitors of tim23-1 mutant yeast, primary screen, luminescence, uHTS | 1.3% of 330,000 active | inhibition, % at 20 µM | S. cerevisiae tim23-1 growth, BacTiter-Glo luminescence, 24 h;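 active = growth inhibition of the mutant yeast at or above 50%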;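 also: temperature-sensitive mutant grown at 25 °C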
TIM10 inh: growth inhibitors of isogenic TIM10 control yeast, primary screen, counter-screen for tim10-1 yeast inhibitor project, luminescence, uHTS | S. cerevisiae TIM10 strain growth, BacTiter-Glo luminescence, 24 h | inhibition, % at 10 µM | 1.4% of 330,000 active;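 active = inhibition of 40% or more at the single tested concentration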;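 also: wild-type TIM10 isogenic control strain grown at permissive 25 °C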
UPR CHOP act: activators of apoptotic CHOP UPR arm, primary screen, cell-based, CHO-CHOP luciferase reporter, luminescence, uHTS. UPR activation; percent of tunicamycin response over DMSO baseline. activation, % at 10 µM. 0.34% of 330,000 active;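 active = at 10 µM dose, activation of 40% or more, normalized to positive control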
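Dosing – one dose, 10 µM in 0.5% DMSO · System – CHO-CHOP cells, stable luciferase reporter of PERK-eIF2a-CHOP signalling · Input – 500 cells/well · Control set – tunicamycin 10 µg/mL final as positive, DMSO-only wells as negative · Timing – 6 h compound treatment, 37 °C · Measure – % activation vs tunicamycin · Technique – luminescence read with Steady-Glo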
tim10-1 conf: growth inhibitors of tim10-1 mutant yeast, confirmation, single concentration, luminescence, S. cerevisiae | shares compounds with tim10-1 inh | S. cerevisiae tim10-1 ts strain growth, BacTiter-Glo, 24 h | inhibition, % at 20 µM | 56% of 7,400 active;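 active = inhibition of yeast growth at or above a set limit in either of two repeat tests at 20 µM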;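 also: tim10-1 mutant grown at permissive 25 °C to find synthetic lethal compounds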
Hits are given with their value; . = inactive; / = no result given.

SMILES	tim10-1 inh	XBP1 UPR activ	tim23-1 inh	TIM10 inh	UPR CHOP act	tim10-1 conf
CNC(=S)Nc1ccc(Cc2ccncc2)cc1	.	.	.	.	.	/
Cc1cc(N(CCO)CCO)ccc1N=Nc1cc(F)ccc1F	41	.	.	.	.	38
Brc1ccc(-c2nn3c(Cc4ccccc4)nnc3s2)o1	42	.	.	.	.	.
CC1(C)NC(=O)N(CC(=O)OCC(=O)N2CCN(S(=O)(=O)c3ccccc3)CC2)C1=O	.	.	.	.	.	/
O=C(c1ccccc1)N1CCN(Cc2ccccc2)CC1	.	.	.	.	.	/
O=C(COC(=O)CCc1ccccc1)NC12CC3CC(CC(C3)C1)C2	43	.	.	.	.	.
COc1ccc(S(=O)(=O)Cc2ccc(C(=O)N3CCN(c4cc(C)ccc4C)CC3)o2)cc1	45	.	.	.	.	.
O=C(NCc1ccco1)/C(=C/c1ccccc1F)NC(=O)c1ccccc1	.	.	.	.	.	/
CCOC(=O)c1c(CSc2ccccc2)n(C)c2ccc(O)c(CN3CCOCC3)c12	44	.	.	.	.	.
Cc1nn(Cc2ccccc2)c(C)c1C(=O)OCC(=O)c1cc(C)n(C2CC2)c1C	.	.	.	.	.	/
COc1ccccc1C(=O)NC1CCN(C(=O)Nc2ccc(F)cc2)CC1	.	.	.	.	.	/
CCc1c(C)nc(SCC(N)=O)c(C#N)c1C	.	.	.	.	.	/
CCOC(=O)Cc1nnc2c(Nc3ccc(Cl)cc3)nc3nonc3n12	50.5	.	.	.	.	33.2
OCCN1CCN(CC/C=C2/c3ccccc3Sc3ccc(C(F)(F)F)cc32)CC1	51	.	.	.	.	.
COc1ccc(-c2csc(Nc3cc(C)ccn3)n2)cc1C	.	.	.	.	.	/
CN1CCN(C2Cc3ccccc3Sc3ccc(Cl)cc32)CC1 (configuration not stated)	52	.	.	.	.	36
COc1ccc(/C=C/c2cc(C(=O)O)c3ccccc3n2)cc1	.	.	.	.	.	/
CCOc1cccc2cc(-c3nnc(NCc4ccco4)s3)c(=O)oc12	40	.	.	.	.	.
CCOC(=O)CC(=O)CSc1nc2sc(C)cc2c(=O)n1Cc1ccco1	45	.	.	.	.	.
O=C(NS(=O)(=O)N1CCOCC1)C1=C(N2CCCC2)COC1=O	.	.	.	.	.	/
Nn1c(SCC(=O)NCC2CCCO2)nnc1-c1ccc(OC(F)F)cc1 (configuration not stated)	.	.	.	.	.	/
CCCCCCCCCCCCCCCC[N+](C)(C)CC	79.0	.	.	.	.	.
COc1ccc(Cl)cc1NC(=O)c1cccc(-n2cnnn2)c1	.	.	.	.	.	/
CC(=O)Nc1ccc(S(=O)(=O)N(C)CC(=O)Nc2cccc(S(=O)(=O)N3CCCC3)c2)cc1	.	.	.	.	.	/
Cc1csc2nc(O)c(C(=O)NCC3CCCO3)c(=O)n12 (configuration not stated)	.	.	.	.	.	/
SMILES	tim10-1 inh	XBP1 UPR activ	tim23-1 inh	TIM10 inh	UPR CHOP act	tim10-1 conf
O=C(CSc1nc(-c2ccccc2)cs1)N1CCN(C(=O)c2ccco2)CC1	44	.	.	.	.	.
CCS(=O)(=O)c1ncc(Cl)c(C(=O)Nc2ccc(S(=O)(=O)N3CCCC(C)C3)cc2)n1 (configuration not stated)	43	.	.	.	.	.
CCc1ccc(/C=C2\Oc3cc(OS(C)(=O)=O)ccc3C2=O)cc1	40	.	.	.	.	.
COc1ccc(-n2sc3c(c2=S)-c2cc(OC)ccc2NC3(C)C)cc1	.	.	.	.	.	/
Cc1ccc2cccc(NC(=S)NC(=O)c3ccnn3C)c2n1	43	.	.	.	.	.
CC(=O)N1CCN(C(=O)c2cc(=O)c3ccccc3o2)CC1	.	.	.	.	.	/
COc1ccccc1C(=O)COC(=O)c1ccc(Cl)nc1	.	.	.	.	.	/
COc1ccc(/C=C/C(=O)NCc2cn(C)nc2C)cc1COc1ccc(Br)cc1	40.4	.	.	.	.	.
COc1ccccc1C(CNC(=O)C1CC(=O)N(Cc2ccc(C)cc2)C1)N1CCCC1 (configuration not stated)	.	.	.	.	.	/
Cc1ccc(C)c(N2CC(C(=O)OCC(=O)Nc3cc(C)on3)CC2=O)c1 (configuration not stated)	.	.	.	.	.	/
CCCN(Cc1ccccc1)C(=S)Nc1cccc(C(F)(F)F)c1	47.1	.	.	.	.	30.9
O=C(Nc1cccc(-c2csc(Nc3cccc(C(F)(F)F)c3)n2)c1)c1ccccc1	.	.	.	.	.	/
CCC(c1ccccc1)c1nnc(NC(=O)c2ccco2)s1 (configuration not stated)	.	.	.	.	.	/
Cc1c2c(c(C)n1C)C(C(=O)NC1CCCCC1)N(Cc1ccccc1)C2=O (configuration not stated)	45	.	.	.	.	39
COc1cc2c(cc1NC(=S)Nc1cccc(C(F)(F)F)c1)oc1ccccc12	40	.	.	.	.	.
CC(C)(C)C1CCc2c(sc(NC(=O)CSc3ncn[nH]3)c2C#N)C1 (configuration not stated)	40	.	.	.	.	.
Cc1cc2cc(C)c(NCCNC(=O)c3cccc(F)c3)nc2cc1C	.	.	.	.	.	/
COc1ccc(S(=O)(=O)N2CCCCC2)cc1NC(=O)c1ccc(CS(C)(=O)=O)cc1	.	.	.	.	.	/
NC(=S)N1OC[C@@H]2COc3ccc4ccccc4c3[C@@H]21	41	.	.	.	.	.
Clc1ccccc1/C=C/c1ccnc2ccccc12	43.5	.	.	.	.	.
Cc1cccc(N2CCN(Cc3oc(CO)cc(=O)c3O)CC2)c1C	.	.	.	.	.	/
CCCCCC[N+](C)(C)CCSSCC[N+](C)(C)CCCCCC	.	.	.	.	.	/
Cc1ccc(OCC(COCc2ccccc2)NC(C)C)cc1 (configuration not stated)	.	.	.	.	.	/
CC(Oc1ccc(F)cc1)C(=O)Nc1nc(-c2ccccn2)cs1 (configuration not stated)	42.3	.	.	.	.	.
COc1ccc(OC2CCN(S(=O)(=O)c3ccc(OC)cc3)CC2)cc1	43	.	.	.	.	42
Cn1c2c(c3ccccc31)CCN1CCC[C@]21c1ccccc1	.	.	.	.	.	/
O=C(c1ccc(COc2ccccc2Br)cc1)N1CCCCCC1	41	.	.	.	.	.
